Reference: ChEMBL document CHEMBL1153856, “Synthesis and spectral characterization of a new class of N-(N-methylpiperazinoacetyl)-2,6-diarylpiperidin-4-ones: antimicrobial, analgesic and antipyretic studies” (2009)
In brackets after ≈: the same amount, converted by molar mass.

Key:
Type in all cases: functional
Staphylococcus aureus = test: Antimicrobial activity against Staphylococcus aureus after 24 hrs by twofold serial dilution method
Method in brief: (§1)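 Twofold serial broth dilution in nutrient broth at pH 7.4 ± 0.2. Compound stocks were 1 mg/mL in DMSO, diluted 1:5 into seeded broth, then six serial dilutions. Inocula came from 24 h nutrient-agar cultures, final 10⁵ cfu/mL. Incubation was 37 ± 1 °C for 24 h, with growth and solvent controls. MIC was read visually; ciprofloxacin was the standard.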

Escherichia coli = test: Antimicrobial activity against Escherichia coli after 24 hrs by twofold serial dilution method; method in brief: as §1
Pseudomonas aeruginosa = test: Antimicrobial activity against Pseudomonas aeruginosa after 24 hrs by twofold serial dilution method; method in brief: as §1
[1] = test system: Salmonella enterica subsp. enterica serovar Typhi str. CT18; test: Antimicrobial activity against Salmonella typhi after 24 hrs by twofold serial dilution method; method in brief: as §1
Klebsiella pneumoniae = test: Antimicrobial activity against Klebsiella pneumoniae after 24 hrs by twofold serial dilution method; method in brief: as §1
Candida albicans = test: Antimicrobial activity against Candida albicans after 72 to 96 hrs by twofold serial dilution method
Method in brief: (§2)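 Twofold serial broth dilution in Sabouraud dextrose broth at pH 5.6. Spores came from 1–7-day Sabouraud agar slants, final inoculum 1.1–1.5 × 10² cfu/mL. Compound stocks were 1 mg/mL in DMSO, diluted 1:5 into seeded broth, then six serial dilutions. Incubation was 28 ± 1 °C for 72–96 h, with growth and solvent controls. MIC was read visually; amphotericin B was the standard.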

Rhizopus = test: Antimicrobial activity against Rhizopus sp. after 72 to 96 hrs by twofold serial dilution method; method in brief: as §2
Aspergillus niger = test: Antimicrobial activity against Aspergillus niger after 72 to 96 hrs by twofold serial dilution method; method in brief: as §2
Aspergillus flavus = test: Antimicrobial activity against Aspergillus flavus after 72 to 96 hrs by twofold serial dilution method; method in brief: as §2
Mus musculus [2] = test: Analgesic activity in albino mouse assessed as inhibition of acetic acid-induced writhing response at 30 mg/kg, po administered 1 hr prior to acetic acid challenge relative to control
Method in brief: (§3)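 Albino mice of both sexes, 20–25 g, n = 6 per group. Doses of 30, 60 or 90 mg/kg were given orally as suspensions in 1% sodium CMC. 1 h later, 1% acetic acid in normal saline (10 mL/kg) was injected ip. Complete extension of either hind limb counted as a writhe. Counting started 5 min after injection and ran 30 min. Results are % inhibition = [1 − T/C] × 100 versus vehicle controls, mean ± SEM.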

Mus musculus [3] = test: Analgesic activity in albino mouse assessed as inhibition of acetic acid-induced writhing response at 60 mg/kg, po administered 1 hr prior to acetic acid challenge relative to control; method in brief: as §3
Mus musculus [4] = test: Analgesic activity in albino mouse assessed as inhibition of acetic acid-induced writhing response at 90 mg/kg, po administered 1 hr prior to acetic acid challenge relative to control; method in brief: as §3
Rattus norvegicus [5] = test: Antipyretic activity against brewer's yeast-induced hyperthermia in Wistar rat assessed as change in rectal temperature at 30 mg/kg, po after 30 mins
Method in brief: (§4)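 Wistar rats of both sexes, 200–250 g, received brewer's yeast in normal saline sc. Rectal temperature was taken with a digital thermometer (precision 0.1 °C). At 18 h, rats whose temperature had risen 0.3–0.5 °C were selected. Test compounds (30 or 60 mg/kg) or indomethacin (5 mg/kg) were given orally in 1% CMC; controls received vehicle only. Temperature was measured at 30, 60, 90, 120 and 150 min, mean ± SEM.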

Rattus norvegicus [6] = test: Antipyretic activity against brewer's yeast-induced hyperthermia in Wistar rat assessed as change in rectal temperature at 30 mg/kg, po after 60 mins; method in brief: as §4
Rattus norvegicus [7] = test: Antipyretic activity against brewer's yeast-induced hyperthermia in Wistar rat assessed as change in rectal temperature at 30 mg/kg, po after 90 mins; method in brief: as §4
Rattus norvegicus [8] = test: Antipyretic activity against brewer's yeast-induced hyperthermia in Wistar rat assessed as change in rectal temperature at 30 mg/kg, po after 120 mins; method in brief: as §4
Rattus norvegicus [9] = test: Antipyretic activity against brewer's yeast-induced hyperthermia in Wistar rat assessed as change in rectal temperature at 30 mg/kg, po after 150 mins; method in brief: as §4
Rattus norvegicus [10] = test: Antipyretic activity against brewer's yeast-induced hyperthermia in Wistar rat assessed as change in rectal temperature at 60 mg/kg, po after 30 mins; method in brief: as §4
Rattus norvegicus [11] = test: Antipyretic activity against brewer's yeast-induced hyperthermia in Wistar rat assessed as change in rectal temperature at 60 mg/kg, po after 60 mins; method in brief: as §4
Rattus norvegicus [12] = test: Antipyretic activity against brewer's yeast-induced hyperthermia in Wistar rat assessed as change in rectal temperature at 60 mg/kg, po after 90 mins; method in brief: as §4
Rattus norvegicus [13] = test: Antipyretic activity against brewer's yeast-induced hyperthermia in Wistar rat assessed as change in rectal temperature at 60 mg/kg, po after 120 mins; method in brief: as §4
Rattus norvegicus [14] = test: Antipyretic activity against brewer's yeast-induced hyperthermia in Wistar rat assessed as change in rectal temperature at 60 mg/kg, po after 150 mins; method in brief: as §4

CC1C(=O)CC(c2ccc(Cl)cc2)N(C(=O)CN2CCN(C)CC2)C1c1ccc(Cl)cc1 (configuration not stated)
MIC (Staphylococcus aureus): 50 µg/mL (≈ 105 µM) | MIC (Escherichia coli): 25 µg/mL (≈ 52.7 µM) | MIC (Pseudomonas aeruginosa): 6.25 µg/mL (≈ 13.2 µM) | MIC [1]: 12.5 µg/mL (≈ 26.3 µM) | MIC (Klebsiella pneumoniae): 25 µg/mL (≈ 52.7 µM) | MIC (Candida albicans): 6.25 µg/mL (≈ 13.2 µM) | MIC (Rhizopus): 12.5 µg/mL (≈ 26.3 µM) | MIC (Aspergillus niger): 25 µg/mL (≈ 52.7 µM) | MIC (Aspergillus flavus): 50 µg/mL (≈ 105 µM) | inhibition in vivo at 30 mg/kg (Mus musculus [2]): 49.2% | inhibition in vivo at 60 mg/kg (Mus musculus [3]): 70.4% | inhibition in vivo at 90 mg/kg (Mus musculus [4]): 61.6% | Activity (Rattus norvegicus [5]): 37.05 °C | Activity (Rattus norvegicus [6]): 37.96 °C | Activity (Rattus norvegicus [7]): 37.89 °C | Activity (Rattus norvegicus [8]): 37.7 °C | Activity (Rattus norvegicus [9]): 37.65 °C | Activity (Rattus norvegicus [10]): 37.95 °C | Activity (Rattus norvegicus [11]): 37.92 °C | Activity (Rattus norvegicus [12]): 37.85 °C | Activity (Rattus norvegicus [13]): 37.65 °C | Activity (Rattus norvegicus [14]): 37.5 °C

CC1C(=O)C(C)C(c2ccccc2)N(C(=O)CN2CCN(C)CC2)C1c1ccccc1 (configuration not stated)
MIC (Staphylococcus aureus): 50 µg/mL (≈ 119 µM) | MIC (Escherichia coli): 100 µg/mL (≈ 238 µM) | MIC (Pseudomonas aeruginosa): 50 µg/mL (≈ 119 µM) | MIC [1]: 25 µg/mL (≈ 59.6 µM) | MIC (Klebsiella pneumoniae): 12.5 µg/mL (≈ 29.8 µM) | MIC (Candida albicans): 100 µg/mL (≈ 238 µM) | MIC (Rhizopus): 50 µg/mL (≈ 119 µM) | MIC (Aspergillus niger): 50 µg/mL (≈ 119 µM) | MIC (Aspergillus flavus): 50 µg/mL (≈ 119 µM) | inhibition in vivo at 30 mg/kg (Mus musculus [2]): 17.4% | inhibition in vivo at 60 mg/kg (Mus musculus [3]): 24.1% | inhibition in vivo at 90 mg/kg (Mus musculus [4]): 13.9% | Activity (Rattus norvegicus [5]): 38.11 °C | Activity (Rattus norvegicus [6]): 38 °C | Activity (Rattus norvegicus [7]): 38.95 °C | Activity (Rattus norvegicus [8]): 38.85 °C | Activity (Rattus norvegicus [9]): 38.7 °C | Activity (Rattus norvegicus [10]): 38.1 °C | Activity (Rattus norvegicus [11]): 37.95 °C | Activity (Rattus norvegicus [12]): 37.9 °C | Activity (Rattus norvegicus [13]): 37.7 °C | Activity (Rattus norvegicus [14]): 37.55 °C

CCC1C(=O)CC(c2ccccc2)N(C(=O)CN2CCN(C)CC2)C1c1ccccc1 (configuration not stated)
MIC (Staphylococcus aureus): 100 µg/mL (≈ 238 µM) | MIC (Escherichia coli): > 200 µg/mL | MIC (Pseudomonas aeruginosa): 200 µg/mL (≈ 477 µM) | MIC [1]: 100 µg/mL (≈ 238 µM) | MIC (Klebsiella pneumoniae): 50 µg/mL (≈ 119 µM) | MIC (Candida albicans): 100 µg/mL (≈ 238 µM) | MIC (Rhizopus): > 200 µg/mL | MIC (Aspergillus niger): 200 µg/mL (≈ 477 µM) | MIC (Aspergillus flavus): > 200 µg/mL | inhibition in vivo at 30 mg/kg (Mus musculus [2]): 8% | inhibition in vivo at 60 mg/kg (Mus musculus [3]): 4.5% | inhibition in vivo at 90 mg/kg (Mus musculus [4]): 1.2% | Activity (Rattus norvegicus [5]): 38.27 °C | Activity (Rattus norvegicus [6]): 38.22 °C | Activity (Rattus norvegicus [7]): 38.15 °C | Activity (Rattus norvegicus [8]): 38.01 °C | Activity (Rattus norvegicus [9]): 38.98 °C | Activity (Rattus norvegicus [10]): 38.25 °C | Activity (Rattus norvegicus [11]): 38.2 °C | Activity (Rattus norvegicus [12]): 38.1 °C | Activity (Rattus norvegicus [13]): 38.95 °C | Activity (Rattus norvegicus [14]): 38.9 °C

COc1ccc(C2C(C)C(=O)C(C)C(c3ccc(OC)cc3)N2C(=O)CN2CCN(C)CC2)cc1 (configuration not stated)
MIC (Staphylococcus aureus): 12.5 µg/mL (≈ 26.1 µM) | MIC (Escherichia coli): 25 µg/mL (≈ 52.1 µM) | MIC (Pseudomonas aeruginosa): 50 µg/mL (≈ 104 µM) | MIC [1]: 100 µg/mL (≈ 208 µM) | MIC (Klebsiella pneumoniae): 25 µg/mL (≈ 52.1 µM) | MIC (Candida albicans): 6.25 µg/mL (≈ 13 µM) | MIC (Rhizopus): 25 µg/mL (≈ 52.1 µM) | MIC (Aspergillus niger): 25 µg/mL (≈ 52.1 µM) | MIC (Aspergillus flavus): 12.5 µg/mL (≈ 26.1 µM) | inhibition in vivo at 30 mg/kg (Mus musculus [2]): 46.2% | inhibition in vivo at 60 mg/kg (Mus musculus [3]): 59.1% | inhibition in vivo at 90 mg/kg (Mus musculus [4]): 38.7% | Activity (Rattus norvegicus [5]): 38.1 °C | Activity (Rattus norvegicus [6]): 38.01 °C | Activity (Rattus norvegicus [7]): 37.95 °C | Activity (Rattus norvegicus [8]): 37.8 °C | Activity (Rattus norvegicus [9]): 37.7 °C | Activity (Rattus norvegicus [10]): 38.01 °C | Activity (Rattus norvegicus [11]): 38.95 °C | Activity (Rattus norvegicus [12]): 37.9 °C | Activity (Rattus norvegicus [13]): 37.85 °C | Activity (Rattus norvegicus [14]): 37.6 °C

CC1C(=O)C(C)C(c2ccc(Cl)cc2)N(C(=O)CN2CCN(C)CC2)C1c1ccc(Cl)cc1 (configuration not stated)
MIC (Staphylococcus aureus): 6.25 µg/mL (≈ 12.8 µM) | MIC (Escherichia coli): 12.5 µg/mL (≈ 25.6 µM) | MIC (Pseudomonas aeruginosa): 12.5 µg/mL (≈ 25.6 µM) | MIC [1]: 50 µg/mL (≈ 102 µM) | MIC (Klebsiella pneumoniae): 6.25 µg/mL (≈ 12.8 µM) | MIC (Candida albicans): 12.5 µg/mL (≈ 25.6 µM) | MIC (Rhizopus): 6.25 µg/mL (≈ 12.8 µM) | MIC (Aspergillus niger): 25 µg/mL (≈ 51.2 µM) | MIC (Aspergillus flavus): 25 µg/mL (≈ 51.2 µM) | inhibition in vivo at 30 mg/kg (Mus musculus [2]): 22.5% | inhibition in vivo at 60 mg/kg (Mus musculus [3]): 36.5% | inhibition in vivo at 90 mg/kg (Mus musculus [4]): 38.9% | Activity (Rattus norvegicus [5]): 37.95 °C | Activity (Rattus norvegicus [6]): 37.9 °C | Activity (Rattus norvegicus [7]): 37.8 °C | Activity (Rattus norvegicus [8]): 37.6 °C | Activity (Rattus norvegicus [9]): 37.4 °C | Activity (Rattus norvegicus [10]): 37.92 °C | Activity (Rattus norvegicus [11]): 37.85 °C | Activity (Rattus norvegicus [12]): 37.75 °C | Activity (Rattus norvegicus [13]): 37.55 °C | Activity (Rattus norvegicus [14]): 37.3 °C

Cc1ccc(C2C(C)C(=O)C(C)C(c3ccc(C)cc3)N2C(=O)CN2CCN(C)CC2)cc1 (configuration not stated)
MIC (Staphylococcus aureus): 50 µg/mL (≈ 112 µM) | MIC (Escherichia coli): 100 µg/mL (≈ 223 µM) | MIC (Pseudomonas aeruginosa): 25 µg/mL (≈ 55.9 µM) | MIC [1]: 25 µg/mL (≈ 55.9 µM) | MIC (Klebsiella pneumoniae): 12.5 µg/mL (≈ 27.9 µM) | MIC (Candida albicans): 50 µg/mL (≈ 112 µM) | MIC (Rhizopus): 25 µg/mL (≈ 55.9 µM) | MIC (Aspergillus niger): 12.5 µg/mL (≈ 27.9 µM) | MIC (Aspergillus flavus): 12.5 µg/mL (≈ 27.9 µM) | inhibition in vivo at 30 mg/kg (Mus musculus [2]): 42.6% | inhibition in vivo at 60 mg/kg (Mus musculus [3]): 54.6% | inhibition in vivo at 90 mg/kg (Mus musculus [4]): 33.1% | Activity (Rattus norvegicus [5]): 38.11 °C | Activity (Rattus norvegicus [6]): 38.02 °C | Activity (Rattus norvegicus [7]): 37.95 °C | Activity (Rattus norvegicus [8]): 37.9 °C | Activity (Rattus norvegicus [9]): 37.7 °C | Activity (Rattus norvegicus [10]): 38.01 °C | Activity (Rattus norvegicus [11]): 38.95 °C | Activity (Rattus norvegicus [12]): 37.9 °C | Activity (Rattus norvegicus [13]): 37.8 °C | Activity (Rattus norvegicus [14]): 37.6 °C
